Source: the RNAGym collection of RNA variant scans (doi:10.1126/science.aae0568)
Variants at the floor of the assay were thinned out.

B1: tRNA (parent)
chain: GUUCCGUUGGCGUAAUGGUAACGCGUCUCCCUCCUAAGGAGAAGACUGCGGGUUCGAGUCCCGUACGGAACG

Variants of: B1
Assay: yeast fitness relative to wild type (ratio to wild type); higher = fitter; tRNA-Arg(CCU), competitive growth, 37 C, YPD
Summary of the method: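 For this measurement, the tRNA-Arg(CCU) gene was varied by chemical synthesis at a 3% per-site mutation rate across 69 sites, and each variant was placed at the native genomic locus in Saccharomyces cerevisiae. The pooled strains went through a 24-hour competition in YPD at 37°C in six parallel replicates, with amplicons from start and end populations read by 100-nucleotide paired-end sequencing. Darwinian fitness relative to wild type followed from the change in each genotype's frequency. Genotypes needed ≥ 100 starting reads, and estimates < 0.5 were set to 0.5.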

Compared with A15G U26G G41C A43C, C61A C62U is higher in yeast fitness: at most 0.5 for the first, 0.795 for the second.

A42C G58A C62A and U3G A15G A21U C24U G38A C61G C66U A69U cannot be ordered by yeast fitness: at most 0.5 for the first, at most 0.5 for the second.

Compared with U2A U13G U28A A36U A45U A57G, A43U A69U is higher in yeast fitness: 0.59 for the first, 0.904 for the second.

First: C11A C24U U32A U35C
Second: U7A C49U A65C
The yeast fitness of the first is lower: 0.566 for the first, 0.711 for the second.

First: C4G A14U C31U G44A C46U C49U
Second: C29U C31U
The yeast fitness of the first is lower: at most 0.5 for the first, 0.846 for the second.

Going from A20U U28G U32G C34G C66U to U47G A69U, the yeast fitness rises from at most 0.5 to 0.764.

A14C U19G C31G C33U A42G G48A G52A and G12A C24G C62G cannot be ordered by yeast fitness: at most 0.5 for the first, at most 0.5 for the second.

First: C24A C33A
Second: G9C U16G U32C A37C
The yeast fitness of the first is higher: 0.587 for the first, at most 0.5 for the second.

Going from C46G C66U to C11U C33U A36G G39A G44A C55G U59C, the yeast fitness falls from 0.928 to at most 0.5.

U16A A21G C34A C49G C62U and C24G A36U A40G U64C cannot be ordered by yeast fitness: at most 0.5 for the first, at most 0.5 for the second.

A21U A45U G50C U64G and C24G C31G G50A G68C cannot be ordered by yeast fitness: at most 0.5 for the first, at most 0.5 for the second.

C4U U7A A36U A70G and U8C C11G G58U cannot be ordered by yeast fitness: at most 0.5 for the first, at most 0.5 for the second.

Compared with A21C A40U, U2A U26C C33G A42C C49G G58C C62G is lower in yeast fitness: 0.807 for the first, at most 0.5 for the second.

First: C22G C24U G50C
Second: C49G C60U
The yeast fitness of the first is lower: at most 0.5 for the first, 0.692 for the second.

Compared with C11U U19G A65C, U32C A43C is higher in yeast fitness: 0.696 for the first, 0.83 for the second.

First: U2C C60A C66U
Second: C4G C24G C34U U47A G48C C60U
The yeast fitness of the first is higher: 0.576 for the first, 0.521 for the second.

Going from U2G G12U A43U to A37G G48A, the yeast fitness rises from 0.631 to 0.768.

First: C5G U13G A20U
Second: C11U G38A A40U G52C
The yeast fitness of the first is lower: at most 0.5 for the first, 0.568 for the second.

Going from C11G A36C G38U G56A to C11U C29U C66A, the yeast fitness rises from at most 0.5 to 0.553.

First: C11A A42C G58A
Second: G9C A14U G48C A69U
The yeast fitness of the first is higher: 0.742 for the first, at most 0.5 for the second.

A36G U54A C60G and U35C G44A A57U C66G cannot be ordered by yeast fitness: at most 0.5 for the first, at most 0.5 for the second.

G6A C11A C49U A65G and C11G U35A G68C cannot be ordered by yeast fitness: at most 0.5 for the first, at most 0.5 for the second.

A14G C29A C31A A40C G44A U59A and C29A C30A G50A cannot be ordered by yeast fitness: at most 0.5 for the first, at most 0.5 for the second.

First: C4U U16C C34A A42U
Second: C31A C33U G41C U47C G67C
The yeast fitness of the first is higher: 0.726 for the first, at most 0.5 for the second.

A14U G17C C24A C30G A57G and G25U A36U G56C cannot be ordered by yeast fitness: at most 0.5 for the first, at most 0.5 for the second.

First: A21G A65G
Second: C31U G44C A65C
The yeast fitness of the first is higher: 1.01 for the first, 0.594 for the second.

C22G A43C C46A C61G A70C and C22U C24A A42U C49U C61U cannot be ordered by yeast fitness: at most 0.5 for the first, at most 0.5 for the second.

Going from A21C A37C C55A G58A to G6C U8C A42G, the yeast fitness rises from 0.515 to 0.575.

First: A15U C24U C27U G67A
Second: C5U U19A G25C A43U
The yeast fitness of the first is lower: at most 0.5 for the first, 0.758 for the second.

First: C5A C11G A45C
Second: C49U U54C A70C
The yeast fitness of the first is lower: at most 0.5 for the first, 0.617 for the second.

C5A C11U U13G C29G C33A U59A and C29G C46A G68A cannot be ordered by yeast fitness: at most 0.5 for the first, at most 0.5 for the second.

C31U C33U A37C and U16C A20C A36U C61U cannot be ordered by yeast fitness: at most 0.5 for the first, at most 0.5 for the second.

First: A45U G56C
Second: U16C U19A U47A C61A
The yeast fitness of the first is lower: 0.714 for the first, 0.792 for the second.

First: U16G C29U
Second: G9A C33U A36C A45C G48A C55A
The yeast fitness of the first is higher: 0.806 for the first, at most 0.5 for the second.

Going from C24G A43G C49U C55G to C5G C31G, the yeast fitness rises from 0.643 to 0.824.

Going from A14C A20U G25C A43C C66U to C11U G67A, the yeast fitness rises from at most 0.5 to 0.816.

G18A C27U C31A and A21U A42C C62G cannot be ordered by yeast fitness: at most 0.5 for the first, at most 0.5 for the second.

Going from U26A G39A to C46G G51C, the yeast fitness falls from 0.87 to 0.591.

Compared with C49G G68C A70C, U16A G23C U26A C29U A42U G48A G67A is lower in yeast fitness: 0.623 for the first, at most 0.5 for the second.

First: U16G C61U A69C
Second: G17C C27U C61A
The yeast fitness of the first is higher: 0.644 for the first, 0.537 for the second.

Going from U7C U28A A37G C46U U47C to C11U U59A A69C, the yeast fitness rises from at most 0.5 to 0.537.

Compared with G58A C66U, A14C C22A A37U is lower in yeast fitness: 0.981 for the first, 0.646 for the second.

Compared with C5G A21C A45G G68A, C11G A21U is higher in yeast fitness: at most 0.5 for the first, 0.536 for the second.

First: C5A A21C C30G C34U G38C C49U C55U A70C
Second: U3A A36G A42C
The yeast fitness of the first is lower: at most 0.5 for the first, 0.647 for the second.

Going from G6C G12A U54C to C30U A42U A43C A70C, the yeast fitness falls from 0.594 to at most 0.5.

First: G17C C31G A45C U54C C55A
Second: C5U G12C A69U
The yeast fitness of the first is lower: at most 0.5 for the first, 0.62 for the second.

Going from C30A U54A A57C to U2C C22U G38C C46U, the yeast fitness falls from 0.548 to at most 0.5.

First: G18C U26A U53C
Second: G23C C46U G67A
The yeast fitness of the first is lower: 0.549 for the first, 0.564 for the second.

First: U3C C27U C31U
Second: G9A C62U A70U
The yeast fitness of the first is higher: 0.787 for the first, 0.68 for the second.

First: C5U G48A C55U A65C
Second: U8C G9A C22U C30A C49A C55A C62U C66U
The yeast fitness of the first is higher: 0.556 for the first, at most 0.5 for the second.

Compared with G25A A65C, G44A A45C C49U C61G is lower in yeast fitness: 1.01 for the first, at most 0.5 for the second.

C11G A36C C49A and C4U C31U C60A cannot be ordered by yeast fitness: at most 0.5 for the first, at most 0.5 for the second.

First: C27G G51C
Second: C5U C31U A37C A43U G50C A57G
The yeast fitness of the first is higher: 0.78 for the first, at most 0.5 for the second.

First: U26A C34U A43U C66G
Second: U8C U13A C29A C31G
The yeast fitness of the first is higher: 0.628 for the first, at most 0.5 for the second.

Going from A15U G18C C24G C46A U64C A69G to G9C C55A C61U, the yeast fitness falls from 0.513 to at most 0.5.

Compared with G6A C34A A40U, U2G A43U G67C is higher in yeast fitness: 0.556 for the first, 0.668 for the second.

Going from C30A G51C to G17A U28G A42G G68U, the yeast fitness falls from 0.508 to at most 0.5.

Compared with G17A C46U, G39C U59A is lower in yeast fitness: 0.878 for the first, 0.779 for the second.

Compared with C22A G58A, G6C U35C U59C is lower in yeast fitness: 0.866 for the first, at most 0.5 for the second.

Going from U16A U19A to C5U C29G C30A G63A U64G A69C, the yeast fitness falls from 0.952 to 0.572.

Going from C4G U16A A36C to C4A C49A, the yeast fitness rises from 0.579 to 0.684.

Compared with U7A A21C C33A A45U, A14C U16A U54A G58C is lower in yeast fitness: 0.616 for the first, at most 0.5 for the second.

First: C22G C55G G63C
Second: U7A C30U C33U C46U G68U
The yeast fitness of the first is higher: 0.572 for the first, at most 0.5 for the second.

Going from C4U A37C to G18C C29U A70C, the yeast fitness falls from 0.884 to at most 0.5.

Going from A15C G17C G50A A69U to U16A C60U, the yeast fitness rises from at most 0.5 to 0.805.

Going from G6A U35G A42G G56C to A20U G41C G51C C62G, the yeast fitness rises from at most 0.5 to 0.735.

U8C C49A G68C and C5U G10A A20G A36U A43C C61G cannot be ordered by yeast fitness: at most 0.5 for the first, at most 0.5 for the second.

Going from C5G C46U U53A to C4G C61G A65C, the yeast fitness falls from 0.529 to at most 0.5.

Going from G10A U16A A65U to C46G U59C G68C, the yeast fitness falls from 0.575 to at most 0.5.

U3A A20U C29G A40U G50C and A15G G50C C60U cannot be ordered by yeast fitness: at most 0.5 for the first, at most 0.5 for the second.

G10A G17C C30G C33G G68C and C11U C30A C49U G67U cannot be ordered by yeast fitness: at most 0.5 for the first, at most 0.5 for the second.

A14G C30A C34A A43C C62U and C30G C31A A36G G63C cannot be ordered by yeast fitness: at most 0.5 for the first, at most 0.5 for the second.

First: A42U C62G
Second: U16G C31G G48C A57U
The yeast fitness of the first is higher: 0.596 for the first, at most 0.5 for the second.

Going from C5U U19C G56C U59A A65G to U8A A15C G18C C49U, the yeast fitness rises from at most 0.5 to 0.603.

Going from C31G G63A C66U to C5A U13A U32C U35A U59C A70U, the yeast fitness falls from 0.64 to 0.547.

Compared with C4U U13C, U7A A20C A21G G23A G56A is lower in yeast fitness: 0.884 for the first, at most 0.5 for the second.

Going from U19G U47A to A14U G17A C31U C61A G68C, the yeast fitness falls from 0.771 to at most 0.5.

Compared with G9C A43U, C11U C29U C61U U64C is lower in yeast fitness: 0.694 for the first, at most 0.5 for the second.

Going from G18A G50A to U3G A37U U54C G58A C66U, the yeast fitness falls from 0.853 to at most 0.5.

Going from C5A C24U U64C to C5U A65C G68A, the yeast fitness rises from 0.639 to 0.681.

First: A14U A15C C33A G39C
Second: A15C A43U C46A
The yeast fitness of the first is lower: at most 0.5 for the first, 0.502 for the second.

First: C4U C29U C31U
Second: G17C G25C
The yeast fitness of the first is lower: 0.538 for the first, 0.658 for the second.

Compared with G12C U32G C33G G48C, G12A C31U C61U A70G is higher in yeast fitness: at most 0.5 for the first, 0.541 for the second.

U8G G10C U19A C22U C55G gave a yeast fitness of at most 0.5.
